Experimental findings from ChEMBL document CHEMBL1127568, “A new series of PDGF receptor tyrosine kinase inhibitors: 3-substituted quinoline derivatives” (J Med Chem, 1994) are described below.

Each structure is given as a SMILES string.

Assay [1] has as its target Epidermal growth factor receptor (Homo sapiens, UniProt P00533). Put plainly: Concentration required to inhibit phosphorylation of isolated human epidermal growth factor tyrosine kinase receptor by 50%.
Assay [2] has as its target T1, Platelet-derived growth factor receptor (Homo sapiens, UniProt P09619+P16234). Kind of assay: Inhibition of human PDGF receptor phosphorylation; 0.015-0.025. Type of assay: protein-complex assay. An outline of the steps:
(§1)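 PDGF receptor from NIH 3T3 cell lysates (cells made quiescent 24 h in 0.5% calf serum), stimulated with 10 ng/mL PDGF for 30 min at 4 °C and immunoprecipitated on Protein A beads. Each compound ran in at least two dose-response assays.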

For assay [3], the target named is T1, Platelet-derived growth factor receptor. Put plainly: Inhibition of human PDGF receptor phosphorylation; 0.1-0.25. It is filed as protein-complex assay. An outline of the steps:
as §1

Assay [4] has the same target. Put plainly: Inhibition of isolated human PDGF receptor phosphorylation. Type of assay: protein-complex assay.
Assay [5] shares this target. Put plainly: Inhibition of human PDGF receptor phosphorylation; 0.05-0.07. It is filed as protein-complex assay. An outline of the steps: as §1
Assay [6] shares this target. Put plainly: Inhibition of human PDGF receptor phosphorylation; 0.02-0.03. Type of assay: protein-complex assay. The method in brief:
as §1

Assay [7] has the same target. Kind of assay: Inhibition of human PDGF receptor phosphorylation; 0.2-0.25. Type of assay: protein-complex assay. The method in brief:
as §1

For assay [8] the target is unchanged. Put plainly: Inhibition of human PDGF receptor phosphorylation; 0.001-0.005. It is filed as protein-complex assay. An outline of the steps:
as §1

Assay [9] shares this target. Put plainly: Inhibition of human PDGF receptor phosphorylation; 0.04-0.08. Type of assay: protein-complex assay. An outline of the steps: as §1
The target is the same in assay [10]. Put plainly: Inhibition of human PDGF receptor phosphorylation; 0.1-0.8. Type of assay: protein-complex assay. The method in brief: as §1
Assay [11] has the same target. Kind of assay: Inhibition of human PDGF receptor phosphorylation; 0.004-0.025. Type of assay: protein-complex assay. The method in brief:
as §1

Assay [12] shares this target. Put plainly: Inhibition of human PDGF receptor phosphorylation; 1-2. Type of assay: protein-complex assay. The method in brief: as §1
The target is the same in assay [13]. Put plainly: Inhibition of human PDGF receptor phosphorylation; 6-10. Type of assay: protein-complex assay.
The target is the same in assay [14]. Put plainly: Inhibition of human PDGF receptor phosphorylation; 0.02-0.08. It is filed as protein-complex assay.
For assay [15] the target is unchanged. Kind of assay: Inhibition of human PDGF receptor phosphorylation; 0.1-0.2. Type of assay: protein-complex assay. The method in brief: as §1
Assay [16] shares this target. Kind of assay: Inhibition of human PDGF receptor phosphorylation; 0.07-0.15. Type of assay: protein-complex assay.
Assay [17] has the same target. Kind of assay: Inhibition of human PDGF receptor phosphorylation; 0.025-0.03. It is filed as protein-complex assay. An outline of the steps: as §1
For assay [18], the target named is cAMP-dependent protein kinase (PKA) (Homo sapiens, UniProt P22694+P17612+P22612). Put plainly: Test for the inhibition of protein kinase A. It is filed as protein assay.
In assay [19] the target is T1, Platelet-derived growth factor receptor. Put plainly: Inhibition of human PDGF receptor phosphorylation; 2-10. Type of assay: protein-complex assay. The method in brief:
as §1

For assay [20] the target is unchanged. Kind of assay: Inhibition of human PDGF receptor phosphorylation; 0.03-0.1. It is filed as protein-complex assay. An outline of the steps:
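Receptor from quiescent NIH 3T3 cell lysates (24 h in 0.5% calf serum before lysis), stimulated with 10 ng/mL PDGF for 30 min at 4 °C, then immunoprecipitated with anti-PDGF receptor antibody on Protein A beads. Compound pre-incubated 10 min at 4 °C in 50 mM Tris, 10 mM MnCl2, pH 7.5. At least two dose-response assays per compound.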

Chain of Epidermal growth factor receptor (P00533 whole entry): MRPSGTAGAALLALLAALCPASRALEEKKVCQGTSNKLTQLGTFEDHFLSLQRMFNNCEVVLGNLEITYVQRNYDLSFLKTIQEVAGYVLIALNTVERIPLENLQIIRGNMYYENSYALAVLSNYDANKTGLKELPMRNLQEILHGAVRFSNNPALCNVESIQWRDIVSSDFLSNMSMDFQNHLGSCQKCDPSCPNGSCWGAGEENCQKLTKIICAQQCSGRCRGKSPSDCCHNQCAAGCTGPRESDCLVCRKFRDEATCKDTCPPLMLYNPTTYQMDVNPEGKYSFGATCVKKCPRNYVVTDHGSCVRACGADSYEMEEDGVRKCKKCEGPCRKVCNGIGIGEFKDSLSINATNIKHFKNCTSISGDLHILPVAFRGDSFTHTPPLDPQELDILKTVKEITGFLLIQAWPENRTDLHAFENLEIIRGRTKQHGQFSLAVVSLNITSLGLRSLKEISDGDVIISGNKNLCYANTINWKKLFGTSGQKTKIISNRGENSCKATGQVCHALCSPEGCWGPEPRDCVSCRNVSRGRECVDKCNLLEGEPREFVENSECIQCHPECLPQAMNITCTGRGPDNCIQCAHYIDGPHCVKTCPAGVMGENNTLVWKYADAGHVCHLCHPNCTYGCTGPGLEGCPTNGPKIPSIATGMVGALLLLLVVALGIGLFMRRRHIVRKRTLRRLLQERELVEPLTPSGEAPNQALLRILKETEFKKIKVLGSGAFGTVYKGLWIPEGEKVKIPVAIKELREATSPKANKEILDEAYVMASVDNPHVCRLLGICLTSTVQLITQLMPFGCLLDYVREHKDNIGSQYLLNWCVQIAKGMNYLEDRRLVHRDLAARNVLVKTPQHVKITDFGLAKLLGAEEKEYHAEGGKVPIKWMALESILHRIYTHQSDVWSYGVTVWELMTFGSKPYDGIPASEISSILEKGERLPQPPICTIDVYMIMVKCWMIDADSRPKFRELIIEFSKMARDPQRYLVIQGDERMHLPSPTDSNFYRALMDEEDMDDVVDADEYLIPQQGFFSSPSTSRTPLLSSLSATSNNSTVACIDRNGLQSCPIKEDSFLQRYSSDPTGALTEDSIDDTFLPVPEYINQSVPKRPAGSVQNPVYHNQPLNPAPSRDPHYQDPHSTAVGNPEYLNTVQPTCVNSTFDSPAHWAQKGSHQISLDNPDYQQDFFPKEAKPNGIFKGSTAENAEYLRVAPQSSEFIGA

In general, IC50 refers to the concentration that inhibits the measured activity by half. High values mean weaker potency, low ones greater potency. With `COc1cc2cc(-c3cccc(F)c3)cnc2cc1OC`, the results for the IC50 in assay [1] and in [2] were more than 20 µM and 0.025 µM, respectively.
For `COc1ccc(-c2cnc3cc(OC)c(OC)cc3c2)s1`, the IC50 is more than 20 µM in assay [1] and 0.25 µM in [3].
Turning to `COc1cc2cc(N)cnc2cc1OC`, the IC50 in [1] was more than 20 µM; in assay [4], more than 50 µM.
Take `COc1ccc2ncc(-c3ccsc3)cc2c1`: the IC50 in assay [5] is 0.07 µM; in assay [1], more than 20 µM.
Take `COc1ccc2cc(-c3cccnc3)cnc2c1OC`: the half-maximal inhibitory concentration (IC50) in [1] is more than 25 µM; in assay [4], more than 50 µM.
Take `COc1cc2cc(-c3ccc(O)cc3)cnc2cc1OC`: the IC50 in [1] is more than 20 µM; in assay [6], 0.03 µM.
With `Cc1ccc(C)c2ncc(-c3ccsc3)cc12`, the values for the IC50 in assay [1] and in assay [4] were more than 20 µM and more than 50 µM, respectively.
For the compound `c1ccc2ncc(-c3ccsc3)cc2c1`, the IC50 was more than 20 µM in assay [1] and 0.25 µM in assay [7].
Consider `Cc1cc(C)c2cc(-c3ccsc3)cnc2c1`, for which the IC50 is more than 20 µM in assay [1] and 0.005 µM in assay [8].
On to `COc1cc2cc(-c3cccs3)cnc2cc1OC`, for which the IC50 in [1] is more than 20 µM; in [9], 0.08 µM.
For `COc1cc2cc(-c3cccnc3)cnc2cc1OC`, the IC50 is 0.8 µM in assay [10] and more than 25 µM in assay [1].
`Fc1cccc2ncc(-c3ccsc3)cc12` had an IC50 in assay [4] of 0.02 µM.
Consider `COc1cc2cc(-c3sccc3Cl)cnc2cc1OC`, for which the IC50 in assay [1] is more than 20 µM; in [4], 1 µM.
Regarding `Fc1ccc2cc(-c3ccsc3)cnc2c1`, the 50% inhibitory concentration (IC50) in assay [1] was more than 20 µM; in assay [11] it was 0.025 µM.
On to `COc1cc2cc(-c3ccc(OCc4ccccc4)cc3)cnc2cc1OC`, for which the IC50 in assay [1] is more than 20 µM; in assay [4] it was more than 30 µM.
Consider `COc1cccc(-c2cnc3cc(OC)c(OC)cc3c2)c1`, for which the concentration for half-maximal inhibition (IC50) in assay [1] was more than 20 µM; in assay [12], 2 µM.
Take `COc1cc2cc(O)cnc2cc1OC`: the figures for the concentration for half-maximal inhibition (IC50) in assay [1] and in assay [4] were more than 20 µM and not below 20 µM, respectively.
Taken in the same sequence, the figures for `COc1cc2cc(-c3ccc4ccccc4c3)cnc2cc1OC` were more than 20 µM and not below 20 µM.
Taken in the same sequence, the figures for `COc1cc2cc(-c3ccccc3OC)cnc2cc1OC` were more than 20 µM and 2 µM.
For `COc1ccc2cc(-c3c[nH]c4ccccc34)cnc2c1OC` the same measures were more than 20 µM and more than 50 µM.
For the compound `Oc1cc2cc(-c3cccnc3)cnc2cc1O`, the IC50 in assay [1] was 0.5 µM; in [13] it was 10 µM.
`COc1cc2cc(NCc3ccccc3)cnc2cc1OC`: the half-inhibitory concentration (IC50) was more than 20 µM in assay [1] and 0.08 µM in assay [14].
In the case of `C(=C\c1cnc2ccccc2c1)/c1ccccc1`, the IC50 is more than 20 µM in [1] and 0.2 µM in [15].
With `COc1cc2cc([N+](=O)[O-])cnc2cc1OC`, the IC50 in [1] was more than 20 µM; in [4] it was more than 50 µM.
In the case of `COc1cc2cc(-c3ccccc3)cnc2cc1OC`, the IC50 in assay [16] was 0.15 µM; in [1], more than 20 µM.
Take `COc1cc(OC)c2cc(-c3ccsc3)cnc2c1`: the 50% inhibitory concentration (IC50) in assay [1] is more than 20 µM; in assay [17], 0.03 µM; in assay [18] it was more than 200 µM.
`COc1ccc(-c2cnc3cc(OC)c(OC)cc3c2)cc1OC`: the IC50 in assay [1] was more than 20 µM; in [19], 10 µM.
As for `COc1ccc(/C=C/c2cnc3cc(OC)c(OC)cc3c2)cc1`, the values for the IC50 in [1] and in [20] were more than 20 µM and 0.1 µM, respectively.
Regarding `COc1cc2cc(-c3cc(OC)c(OC)c(OC)c3)cnc2cc1OC`, the IC50 in [1] is more than 20 µM; in [4], more than 50 µM.
Taken in the same sequence, the figures for `COc1cc2cc(-c3ccc(-c4ccccc4)cc3)cnc2cc1OC` were more than 20 µM and more than 50 µM.
